Test results reported in ChEMBL document CHEMBL3120083, “Discovery of N-[4-[6-tert-butyl-5-methoxy-8-(6-methoxy-2-oxo-1H-pyridin-3-yl)-3-quinolyl]phenyl]methanesulfonamide (RG7109), a potent inhibitor of the hepatitis C virus NS5B polymerase” (J Med Chem, 2014).
In brackets after ≈: the same amount, converted by molar mass.

What was measured:
[1] = test system: Hepatitis C virus; test: Antiviral activity against Hepatitis C virus genotype 1a clinical isolate RO-34 expressing NS5B assessed as inhibition of viral replication after 4 days by luciferase reporter gene assay; assay type: functional, organism-based, Hepacivirus hominis; conditions: genotype 1a clinical isolate RO-34, 96 h
[2] = AUC (0 to infinity) in Beagle dog at 3 mg/kg, po of compound as aqueous suspension; assay type: ADME, organism-based, Canis lupus familiaris; parameters: time infinity, dose 3 mg/kg, route oral; conditions: plasma
[3] = test system: Hepatitis C virus; test: Antiviral activity against Hepatitis C virus genotype 1b Con1 infected in human 2209-23 cells after 72 hrs by luciferase reporter gene assay in presence of 40% human serum; assay type: functional, organism-based, Hepacivirus hominis; conditions: isolate Con1, 2209-23, 72 h
[4] = test system: Hepatitis C virus; test: Antiviral activity against Hepatitis C virus genotype 1b clinical isolate RO-4 expressing NS5B assessed as inhibition of viral replication after 4 days by luciferase reporter gene assay; assay type: functional, organism-based, Hepacivirus hominis; conditions: genotype 1b clinical isolate RO-4, 96 h
[5] = test system: Hepatitis C virus; test: Antiviral activity against Hepatitis C virus genotype 1b clinical isolate RO-9 expressing NS5B assessed as inhibition of viral replication after 4 days by luciferase reporter gene assay; assay type: functional, organism-based, Hepacivirus hominis; conditions: genotype 1b clinical isolate RO-9, 96 h
[6] = test system: Hepatitis C virus; test: Antiviral activity against Hepatitis C virus genotype 1b Con1 infected in human 2209-23 cells after 72 hrs by luciferase reporter gene assay; assay type: functional, organism-based, Hepacivirus hominis; conditions: isolate Con1, 2209-23, 72 h
In short: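 Stable GT-1b Con1 subgenomic replicon cell line expressing a renilla luciferase reporter, used as the readout of inhibition. EC50 from luciferase signal, n 2.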

[7] = test system: Hepatitis C virus; test: Antiviral activity against Hepatitis C virus genotype 1a H77 infected in human 2209-23 cells after 72 hrs by luciferase reporter gene assay in presence of 40% human serum; assay type: functional, organism-based, Hepacivirus hominis; conditions: genotype 1a H77, 2209-23, 72 h
[8] = Clearance in Beagle dog at 1 mg/kg, iv; assay type: ADME, organism-based, Canis lupus familiaris; parameters: dose 1 mg/kg, route intravenous; conditions: in vivo
In short: (§1)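 Single intravenous bolus via tail vein or jugular cannula of dual-cannulated animals, vehicle 2% dimethyl acetamide/20% PEG400/23.4% HPBCD. EDTA blood typically taken at 0.08, 0.25, 0.5, 1, 2, 4, 6, 8 and 24 h from the remaining cannulas. Plasma drug measured by LC/MS/MS following acetonitrile protein precipitation.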

[9] = test system: Hepatitis C virus; test: Antiviral activity against Hepatitis C virus genotype 1a clinical isolate RO-18 expressing NS5B assessed as inhibition of viral replication after 4 days by luciferase reporter gene assay; assay type: functional, organism-based, Hepacivirus hominis; conditions: genotype 1a clinical isolate RO-18, 96 h
[10] = Volume of distribution at steady state in Wistar/Han rat at 3 mg/kg, iv; assay type: ADME, organism-based; parameters: dose 3 mg/kg, route intravenous; conditions: in vivo, read-out: Vdss; in short: as §1
[11] = test system: Hepatitis C virus; test: Antiviral activity against Hepatitis C virus genotype 1a clinical isolate RO-28 expressing NS5B assessed as inhibition of viral replication after 4 days by luciferase reporter gene assay; assay type: functional, organism-based, Hepacivirus hominis; conditions: genotype 1a clinical isolate RO-28, 96 h
[12] = Drug uptake in Wistar/Han rat at 30 mg/kg, po of compound as aqueous suspension measured at 8 hrs; assay type: ADME, organism-based; parameters: dose 30 mg/kg, route oral; conditions: in vivo, read-out: Drug uptake
[13] = Oral bioavailability in Wistar/Han rat at 30 mg/kg of compound as aqueous suspension; assay type: ADME, organism-based; conditions: in vivo
[14] = test system: Hepatitis C virus; test: Antiviral activity against Hepatitis C virus genotype 1a H77 expressing NS5B assessed as inhibition of viral replication after 4 days by luciferase reporter gene assay; assay type: functional, organism-based, Hepacivirus hominis; conditions: genotype 1a H77, 96 h
[15] = test system: Hepatitis C virus; test: Antiviral activity against Hepatitis C virus genotype 1a clinical isolate RO-24 expressing NS5B assessed as inhibition of viral replication after 4 days by luciferase reporter gene assay; assay type: functional, organism-based, Hepacivirus hominis; conditions: genotype 1a clinical isolate RO-24, 96 h
[16] = test system: Hepatitis C virus; test: Antiviral activity against Hepatitis C virus genotype 1b clinical isolate RO-2 expressing NS5B assessed as inhibition of viral replication after 4 days by luciferase reporter gene assay; assay type: functional, organism-based, Hepacivirus hominis; conditions: genotype 1b clinical isolate RO-2, 96 h
[17] = AUC (0 to infinity) in Wistar/Han rat at 30 mg/kg, po of compound as aqueous suspension; assay type: ADME, organism-based; parameters: time infinity, dose 30 mg/kg, route oral; conditions: plasma
[18] = Oral bioavailability in Beagle dog at 3 mg/kg of compound as aqueous suspension; assay type: ADME, organism-based, Canis lupus familiaris; conditions: in vivo
[19] = Half life in Beagle dog at 1 mg/kg, iv; assay type: ADME, organism-based, Canis lupus familiaris; parameters: dose 1 mg/kg, route intravenous; conditions: in vivo; in short: as §1
[20] = test system: Hepatitis C virus; test: Ratio of EC50 for Hepatitis C virus genotype 1a H77 in presence of human serum to EC50 for Hepatitis C virus genotype 1a H77; assay type: functional, Hepacivirus hominis
[21] = test system: Hepatitis C virus; test: Antiviral activity against Hepatitis C virus genotype 1b clinical isolate RO-1 expressing NS5B assessed as inhibition of viral replication after 4 days by luciferase reporter gene assay; assay type: functional, organism-based, Hepacivirus hominis; conditions: genotype 1b clinical isolate RO-1, 96 h
[22] = Cmax in Beagle dog at 3 mg/kg, po of compound as aqueous suspension; assay type: ADME, organism-based, Canis lupus familiaris; parameters: dose 3 mg/kg, route oral; conditions: in vivo
[23] = test system: Hepatitis C virus; test: Antiviral activity against Hepatitis C virus genotype 1b clinical isolate RO-7 expressing NS5B assessed as inhibition of viral replication after 4 days by luciferase reporter gene assay; assay type: functional, organism-based, Hepacivirus hominis; conditions: genotype 1b clinical isolate RO-7, 96 h
[24] = test system: Hepatitis C virus; test: Antiviral activity against Hepatitis C virus genotype 1a clinical isolate RO-33 expressing NS5B assessed as inhibition of viral replication after 4 days by luciferase reporter gene assay; assay type: functional, organism-based, Hepacivirus hominis; conditions: genotype 1a clinical isolate RO-33, 96 h
[25] = test system: Hepatitis C virus; test: Antiviral activity against Hepatitis C virus genotype 1a H77 infected in human 2209-23 cells after 72 hrs by luciferase reporter gene assay; assay type: functional, organism-based, Hepacivirus hominis; conditions: genotype 1a H77, 2209-23, 72 h
[26] = test system: Hepatitis C virus; test: Antiviral activity against Hepatitis C virus genotype 1b clinical isolate RO-3 expressing NS5B assessed as inhibition of viral replication after 4 days by luciferase reporter gene assay; assay type: functional, organism-based, Hepacivirus hominis; conditions: genotype 1b clinical isolate RO-3, 96 h
[27] = Cmax in Wistar/Han rat at 30 mg/kg, po of compound as aqueous suspension; assay type: ADME, organism-based; parameters: dose 30 mg/kg, route oral; conditions: in vivo
[28] = Clearance in Wistar/Han rat at 3 mg/kg, iv; assay type: ADME, organism-based; parameters: dose 3 mg/kg, route intravenous; conditions: in vivo; in short: as §1
[29] = test system: Hepatitis C virus; test: Antiviral activity against Hepatitis C virus genotype 1a clinical isolate RO-35 expressing NS5B assessed as inhibition of viral replication after 4 days by luciferase reporter gene assay; assay type: functional, organism-based, Hepacivirus hominis; conditions: genotype 1a clinical isolate RO-35, 96 h
[30] = Thermodynamic solubility of the compound; assay type: physicochemical; conditions: read-out: Therm_solubility
[31] = test system: Hepatitis C virus; test: Ratio of EC50 for Hepatitis C virus genotype 1b Con1 in presence of human serum to EC50 for Hepatitis C virus genotype 1b Con1; assay type: functional, Hepacivirus hominis, isolate Con1
[32] = Volume of distribution at steady state in Beagle dog at 1 mg/kg, iv; assay type: ADME, organism-based, Canis lupus familiaris; parameters: dose 1 mg/kg, route intravenous; conditions: in vivo, read-out: Vdss; in short: as §1
[33] = Half life in Wistar/Han rat at 3 mg/kg, iv; assay type: ADME, organism-based; parameters: dose 3 mg/kg, route intravenous; conditions: in vivo; in short: as §1
[34] = test system: Hepatitis C virus; test: Antiviral activity against Hepatitis C virus genotype 1b Con1 expressing NS5B assessed as inhibition of viral replication after 4 days by luciferase reporter gene assay; assay type: functional, organism-based, Hepacivirus hominis; conditions: isolate Con1, 96 h
[35] = test system: Hepatitis C virus; test: Antiviral activity against Hepatitis C virus genotype 1b clinical isolate RO-8 expressing NS5B assessed as inhibition of viral replication after 4 days by luciferase reporter gene assay; assay type: functional, organism-based, Hepacivirus hominis; conditions: genotype 1b clinical isolate RO-8, 96 h
[36] = Drug uptake in Beagle dog at 3 mg/kg, po of compound as aqueous suspension measured at 8 hrs; assay type: ADME, organism-based, Canis lupus familiaris; parameters: dose 3 mg/kg, route oral; conditions: in vivo, read-out: Drug uptake
[37] = test system: Hepatitis C virus; test: Antiviral activity against Hepatitis C virus genotype 1a clinical isolate RO-38 expressing NS5B assessed as inhibition of viral replication after 4 days by luciferase reporter gene assay; assay type: functional, organism-based, Hepacivirus hominis; conditions: genotype 1a clinical isolate RO-38, 96 h
[38] = test system: Hepatitis C virus; test: Antiviral activity against Hepatitis C virus genotype 1b clinical isolate RO-10 expressing NS5B assessed as inhibition of viral replication after 4 days by luciferase reporter gene assay; assay type: functional, organism-based, Hepacivirus hominis; conditions: genotype 1b clinical isolate RO-10, 96 h
[39] = test system: Hepatitis C virus; test: Antiviral activity against Hepatitis C virus genotype 1a clinical isolate RO-41 expressing NS5B assessed as inhibition of viral replication after 4 days by luciferase reporter gene assay; assay type: functional, organism-based, Hepacivirus hominis; conditions: genotype 1a clinical isolate RO-41, 96 h
[40] = Ratio of EC50 for Hepatitis C virus genotype 1a H77 to EC50 for Hepatitis C virus genotype 1b Con1; assay type: functional

For COc1ccc(-c2cc(C(C)(C)C)c(OC)c3cc(N4CC[C@H](CNS(C)(=O)=O)C4)cnc23)c(=O)[nH]1, the EC50 [1] was 0.4 nM, the AUC(0-inf) [2] was 4200 ng·h/mL and the EC50 [3] was 7.5 nM. It also gave an EC90 [3] of 44 nM, an EC50 [4] of 0.8 nM and an EC50 [5] of 3.5 nM. It also gave an EC50 [6] of 12 nM, an EC50 [7] of 10 nM and an EC90 [7] of 61 nM. It also gave a clearance [8] of 4.4 mL/min/kg, an EC50 [9] of 0.5 nM and a Vd [10] of 2.3 L/kg. The EC50 [11] was 0.2 nM, the concentration at 8 h [12] was 1790 ng/mL and the bioavailability [13] was 100%. It also gave an EC50 [14] of 0.65 nM, an EC50 [15] of 2.5 nM and an EC50 [16] of 4 nM. For the same compound, the AUC(0-inf) [17] was 37000 ng·h/mL, the bioavailability [18] was 36% and the half-life [19] was 5.1 h. For the same compound, the “Ratio EC50” value [20] was 0.6, the EC50 [21] was 0.3 nM and the Cmax [22] was 360 ng/mL. It also gave an EC50 [23] of 3.05 nM, an EC50 [24] of 0.7 nM and an EC50 [25] of 17 nM. It also gave an EC50 [26] of 6.1 nM, a Cmax [27] of 3800 ng/mL and a clearance [28] of 13.8 mL/min/kg. The EC50 [29] was 0.5 nM, the solubility thermodynamic [30] was 39 µg/mL (≈ 75.8 µM) and the “Ratio EC50” value [31] was 0.6. The Vd [32] was 1.5 L/kg, the half-life [33] was 5.6 h and the EC50 [34] was 1.2 nM. It also gave an EC50 [35] of 0.33 nM, a concentration at 8 h [36] of 210 ng/mL and an EC50 [37] of 9.5 nM. The EC50 [38] was 1.67 nM, the EC50 [39] was 0.27 nM and the “Ratio EC50” value [40] was 1.4.
